Results: PMC11164094 (International Journal of Nanomedicine, 2024)
Values after ≈ are worked out from the molar mass of the structure shown.

Key:
HUA mice = experiment: In vivo anti-hyperuricemia study; parameters: species or system KM mice; settings: for serum UA level vs HUA group: gavage once daily, 5 mg/kg FEB, 10 mg/kg OBB, 1, 2, 4 mg/kg OBB-HP-β-CD SDDS
How it was run: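 KM mice (male, 20 ± 2 g, 4 weeks, SPF) were acclimatised ≥7 days at 24 ± 1°C, n = 10/group. Hyperuricemia was induced daily for 10 days with PO 300 mg/kg i.p. plus HX 300 mg/kg oral. Test compound was gavaged 1 h post-challenge, once daily for 7 days. Kidneys were taken 1 h after the last dose, fixed 24 h in 4% PFA, paraffin-embedded, sectioned at 4 μm, H&E-stained and blind-scored at 200× (n = 3).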

[1] = Solubility test of OBB in different dissolution media and excipient solutions; assay type: physicochemical; settings: for Solubility: 25°C, shaken 24 h
How it was run: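 Excess test compound was added to each medium, with solid excipients made up as 25 mg/mL aqueous solutions. Samples were shaken at 90 rpm and 25°C for 24 h to reach equilibrium. They were then centrifuged (9000 ×g, 20 min), and the supernatant was filtered (0.22 µm), diluted and quantified by HPLC. HPLC used a C18 column with methanol-water 70:30 and 0.1% formic acid, isocratic at 1.0 mL/min, 30°C.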

[2] = previous study; cited from earlier work
[3] = Pharmacokinetic study in rats; assay type: in vivo; settings: male, Sprague Dawley, rat, blood, oral, 50 mg/kg
How it was run: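 Male Sprague Dawley rats (200–240 g) were fasted overnight with free water and dosed in groups of 6. Dose was 50 mg/kg test compound, given p.o. as raw material or as HP-β-CD supersaturated formulation, or i.v. as formulation. Heparinized orbital blood was drawn at 0.083–24 h. Acetonitrile protein precipitation with piperine internal standard; centrifuged 2000 ×g, 10 min; residue redissolved in methanol, filtered; HPLC.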

[4] = previous study; cited from earlier work; remark: listed apart in the source
[5] = Appearance and solubility of prepared samples in water; assay type: physicochemical

solubility at 24 h ([1]; artificial gastric fluid) [µg/mL] | Solubility ([1]; artificial intestinal fluid) | Solubility ([1]; water) | bioavailability [3] [%] | appearance after addition of water and sufficient stirring [5] | SMILES | renal histopathological damage (H&E) vs HUA group (HUA mice) | serum UA level vs HUA group (HUA mice) | anti-hyperuricemic activity [2] | safety profile [4]
– | – | – | – | – | Cc1nc(-c2ccc(OCC(C)C)c(C#N)c2)sc1C(=O)O [FEB, febuxostat, reference compound] | effectively ameliorated | significantly decreased | – | –
~0.32 (≈ 0.911 µM) | completely insoluble | completely insoluble | 1.55 | remained cloudy | COc1ccc2cc3n(c(=O)c2c1OC)CCc1cc2c(cc1-3)OCO2 [OBB, Oxyberberine] | effectively ameliorated | significantly decreased | comparable to the first-line agent febuxostat | favorable safety profile
